The values that follow come from ChEMBL document CHEMBL4130342, “New semi-synthetic analogs of oleuropein show improved anticancer activity in vitro and in vivo” (Eur J Med Chem, 2017).

Usually pIC50 stands for the negative decadic logarithm of the IC50, by convention in mol/L. A high value points to a low IC50.

pIC50: −log10 of the molar value.

One data set relates to MCF7. Put plainly: Antiproliferative activity against human MCF7 cells after 72 hrs by MTT reduction assay. The following applies: MCF7, 72 h. In kind it is functional, cell-based. In short, it runs like this:
(§1)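 MTT reduction assay; adherent lines left to adhere overnight, suspension lines (HL-60, K562) seeded on the day. […] Incubation was 72 h at 37°C, with MTT added for the last 4 h. OD read at 545 nm (reference 690 nm). IC50 from 100(A0-A)/A0=50; means ± SD of 3 independent experiments.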
On the technique in general: Formazan colour is commonly taken as a measure of viable cells.

Data set [1] deals with PBMC. The data set can be described thus: Induction of apoptosis in human PBMC assessed as late apoptotic cells at 150 ug/ml after 24 hrs by propidium iodide staining-based flow cytometric method (reference value: 0.6%). In kind it is cell-based. In general terms: A flow cytometer gives signals particle by particle.
For data set [2], the system named is PBMC. Put plainly: Induction of apoptosis in human PBMC assessed as necrotic cells at 150 ug/ml after 24 hrs by propidium iodide staining-based flow cytometric method (reference value: 1%). In kind it is cell-based.
The subject of data set [3] is PBMC. The data set can be described thus: Induction of apoptosis in human PBMC assessed as early apoptotic cells at 300 ug/ml after 24 hrs by propidium iodide staining-based flow cytometric method (reference value: 0.1%). In kind it is cell-based.
Data set [4] relates to PBMC. Put plainly: Induction of apoptosis in human PBMC assessed as late apoptotic cells at 300 ug/ml after 24 hrs by propidium iodide staining-based flow cytometric method (reference value: 0.6%). In kind it is cell-based.
For data set [5], the system named is B16-F1. The data set can be described thus: Antiproliferative activity against mouse B16-F1 cells after 72 hrs by MTT reduction assay. The format is functional, cell-based. The following applies: B16-F1, 72 h. In short, it runs like this:
as §1

In data set [6] the test system is B16-F1. Put plainly: Induction of apoptosis in mouse B16-F1 cells assessed as early apoptotic cells at 283.90 uM after 48 hrs by propidium iodide staining-based flow cytometric method (reference value: 0.2%). In kind it is functional.
Data set [7] concerns B16-F1. The data set can be described thus: Induction of apoptosis in mouse B16-F1 cells assessed as late apoptotic cells at 283.90 uM after 48 hrs by propidium iodide staining-based flow cytometric method (reference value: 0.5%). The format is functional.
Data set [8] has as its system B16-F1. Put plainly: Antitumor activity against mouse B16-F1 cells allografted in C57BL/6 mouse assessed as tumor volume at 600 ug, ip administered every other day up to day 29 measured on day 29 post last dose (reference value: 2.83 cm'3). In kind it is functional. Put shortly:
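Male C57BL/6 mice, 6-8 weeks old, received 10^5 B16.F1 cells sc in the right flank on day 0. From day 11 (palpable tumors), 5 mice/group were randomized and given ip doses in 200 µL PBS every other day, 8 doses in total, up to day 29. Control group received PBS. Tumors were measured by caliper every two days; volume = 1/2(length × width²).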

Data set [9] deals with Mus musculus. Put plainly: Toxicity in C57BL/6 mouse allografted with mouse B16-F1 cells assessed as effect on mouse survival at 600 ug, ip administered every other day up to day 29. The format is organism-based. The following applies: in vivo. Put shortly:
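Male C57BL/6 mice (6-8 wk) were injected sc with 10⁵ B16.F1 cells on day 0. From day 11 they received ip doses in 200 µL PBS every other day, 8 doses in total, with PBS controls. Tumors were caliper-measured every two days and the animals monitored to day 29 for signs of toxicity. Groups of 5.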

The test system of data set [10] is Mus musculus. The data set can be described thus: In vivo induction of tumor-reactive immune response in C57BL/6 mouse allografted with mouse B16-F1 cells assessed as splenocyte-mediated NK-sensitive mouse YAC-1 cell lysis at 600 ug, ip administered every other day up to day 29 measured on day 29 post last dose by flow cytometric method (reference value: 1.2 to 1.7). In kind it is functional. Put shortly:
(§2)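 Male C57BL/6 mice (6-8 wk) were injected sc in the right flank with 10⁵ B16.F1 cells in PBS on day 0. From day 11, when tumors were palpable, they received ip doses in 200 µL PBS every other day (8 doses; 5 mice/group). On day 29, splenocytes were co-cultured unstimulated with targets at E:T 100:1 for 6 h at 37°C. CD107a/b MFI was read by flow cytometry, 2 mice/group tested individually.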

Data set [11] deals with Mus musculus. Put plainly: In vivo induction of tumor-reactive immune response in C57BL/6 mouse allografted with mouse B16-F1 cells assessed as splenocyte-mediated NK-sensitive mouse YAC-1 cell lysis at 300 ug, ip administered every other day up to day 29 measured on day 29 post last dose by flow cytometric method (reference value: 1.2 to 1.7). In kind it is functional. Put shortly:
as §2

Data set [12] deals with Mus musculus. Put plainly: In vivo induction of tumor-reactive immune response in C57BL/6 mouse allografted with mouse B16-F1 cells assessed as splenocyte-mediated syngeneic mouse B16-F1 cell lysis at 600 ug, ip administered every other day up to day 29 measured on day 29 post last dose by flow cytometric method (reference value: 3.3 to 3.9). In kind it is functional. In short, it runs like this:
as §2

Data set [13] deals with Mus musculus. Put plainly: In vivo induction of tumor-reactive immune response in C57BL/6 mouse allografted with mouse B16-F1 cells assessed as splenocyte-mediated syngeneic mouse B16-F1 cell lysis at 300 ug, ip administered every other day up to day 29 measured on day 29 post last dose by flow cytometric method (reference value: 3.3 to 3.9). In kind it is functional. Put shortly:
as §2

On to `C/C=C1/[C@H](O[C@@H]2O[C@H](CO)[C@@H](O)[C@H](O)[C@H]2O)OC=C(C(=O)OC)[C@H]1CC(=O)OCCc1ccc(O)c(O)c1` [OLEUROPEIN], for which the negative-log IC50 (pIC50) with MCF7 is 3.77 to 3.79; with B16-F1 [5] it was 3.55. Also, the Activity in the data set with PBMC [1] is 1.5%; in the data set on PBMC [2], 2.5%; in the data set on PBMC [3] it was 1.2%; in the data set on PBMC [4], 1.9%; with B16-F1 [6] it was 13.6%; in the data set with B16-F1 [7], 9.8%. Moreover, the Activity was 2.33 cm3 in the data set with B16-F1 [8] and “Non-Toxic” in the data set with Mus musculus [9]. Further, the Flu intensity is recorded as 2.9 - 3.3 with Mus musculus [10], 2.3 - 2.7 in the data set on Mus musculus [11], 6.6 - 7.5 in the data set on Mus musculus [12] and 3.2 - 3.9 in the data set with Mus musculus [13].
